Compound activity (PubChem BioAssay)
TRPC4 act – activators of mouse TRPC4 channel, primary screen, Fluo4 calcium, HEK293 TRPC4beta/mu-opioid cells; B-score at 10 µM; AID 2237, 2010; Fluo4 calcium fluorescence; stronger effect = higher value; actives 0.49% (n = 310,000);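 active means B-score above 5 SD of library B-scores, and initial fluorescence ratio not above library mean plus 5 SD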;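 further: positive B-score marks a calcium rise read as TRPC4 activation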
Target sequence (Q9QUQ5 whole entry, looked up): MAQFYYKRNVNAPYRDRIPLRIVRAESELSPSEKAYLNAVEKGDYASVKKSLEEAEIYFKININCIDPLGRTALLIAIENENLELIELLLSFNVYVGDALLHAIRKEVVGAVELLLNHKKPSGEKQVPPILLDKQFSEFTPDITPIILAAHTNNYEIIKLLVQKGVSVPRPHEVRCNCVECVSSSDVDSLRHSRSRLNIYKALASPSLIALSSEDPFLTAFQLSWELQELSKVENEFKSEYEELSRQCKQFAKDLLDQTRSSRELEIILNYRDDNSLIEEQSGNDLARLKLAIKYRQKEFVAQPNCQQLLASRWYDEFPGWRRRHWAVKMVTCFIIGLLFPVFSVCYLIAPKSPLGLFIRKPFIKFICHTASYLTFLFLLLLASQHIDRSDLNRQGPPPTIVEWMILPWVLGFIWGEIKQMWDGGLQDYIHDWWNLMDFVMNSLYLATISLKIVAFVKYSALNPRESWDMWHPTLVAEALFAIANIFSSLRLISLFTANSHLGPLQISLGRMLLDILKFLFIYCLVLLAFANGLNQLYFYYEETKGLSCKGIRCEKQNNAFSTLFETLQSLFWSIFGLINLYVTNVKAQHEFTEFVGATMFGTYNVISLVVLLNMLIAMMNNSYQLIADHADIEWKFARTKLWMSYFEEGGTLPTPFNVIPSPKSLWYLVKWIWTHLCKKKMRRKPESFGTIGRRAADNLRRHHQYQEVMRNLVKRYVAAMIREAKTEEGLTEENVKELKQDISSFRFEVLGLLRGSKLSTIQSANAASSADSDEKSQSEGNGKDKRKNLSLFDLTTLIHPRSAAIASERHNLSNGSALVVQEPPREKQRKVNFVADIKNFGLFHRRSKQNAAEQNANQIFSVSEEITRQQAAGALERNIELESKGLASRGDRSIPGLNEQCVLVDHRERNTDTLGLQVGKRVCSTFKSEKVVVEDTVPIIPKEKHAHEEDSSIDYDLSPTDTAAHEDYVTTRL
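Incubation: 45 min room-temperature Fluo4 loading, 110 s read / System: HEK293 cells stably co-expressing mouse TRPC4beta and mu-opioid receptor / Signal: Fluo4 fluorescence, kinetic / Control set: buffer (low) and maximal DAMGO (high) / Measure: integrated baseline-normalised fluorescence ratio, converted to per-well B score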
TRPC6 act – mouse TRPC6 channel activators, primary screen, cell-based, HEK293, membrane potential dye. actives 0.13% (n = 310,000). B-score at 10 µM. HEK293-TRPC6 membrane potential dye fluorescence; stronger effect = higher value. Short transient receptor potential channel 6 (Mus musculus), Q61143;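 active means B-score of the integrated fluorescence ratio above library mean plus 3 SD, and starting fluorescence ratio within library mean plus 5 SD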;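 further: higher score means more depolarization so channel activation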
TRPC4 PAM – positive allosteric modulators of TRPC4, primary screen, cell-based, mouse TRPC4beta, HEK293 mu-opioid, Fluo-4 calcium; DAMGO EC20, Fluo-4 Ca2+ flux; stronger effect = higher value; B-score at 10 µM; actives 0.42% (n = 310,000); AID 2227, 2009;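 active means B-score of calcium response area above 5 SD of library B-scores, with initial fluorescence ratio within 5 SD of library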;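 further: B-score of integrated fluorescence ratio over time as area under calcium response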
TRPC6 inh – mouse TRPC6 channel inhibitors, primary screen, cell-based, HEK293, membrane potential dye | ACh-evoked depolarization; stronger effect = lower value | B-score at 10 µM | actives 1.1% (n = 310,000) | AID 2553, 2010;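 active means B-score under library mean minus 3 SD, initial fluorescence not abnormally high, positive integrated signal ratio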;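 further: B-score derived from integrated fluorescence ratio over the kinetic read; more negative B-score means stronger inhibition of depolarization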
TRPC4 block – inhibitors of mouse TRPC4 channel, primary screen, Fluo4 calcium, HEK293 TRPC4beta/mu-opioid cells. Short transient receptor potential channel 4 (Mus musculus), Q9QUQ5. DAMGO-evoked Fluo4 calcium flux; stronger effect = lower value. B-score at 10 µM. actives 0.39% (n = 300,000);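 active means B-score over 3 SD under the library average, no early fluorescence shift, positive overall ratio signal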
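Assay system: HEK293 cells with stable TRPC4beta plus mu-opioid receptor expression; Probe or stimulus: DAMGO in two steps, submaximal then maximal; Dosing: single-point compound dosing; Measured by: Fluo4 calcium-dye fluorescence, kinetic read; Read-out basis: B score from integrated Fluo4 fluorescence ratio.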
Starred values were filed as active, the others as inactive; i = inactive. This is a sample that favours compounds with a hit; in the whole collection about 2.3% have one here.

SMILES | TRPC4 act | TRPC6 act | TRPC4 PAM | TRPC6 inh | TRPC4 block
COc1ccc(OCC(O)CNC(=O)c2cccs2)cc1 (centres undefined) | i | i | i | i | i
CCCCn1c(N)c(N(CCOC)C(=O)c2ccc3c(c2)OCCO3)c(=O)[nH]c1=O | i | i | i | i | i
CCN(Cc1ccccc1)S(=O)(=O)c1ccc(C(=O)N(CCCN(C)C)c2nc3c(F)cccc3s2)cc1 | 112* | i | i | i | i
CCCCC(=O)N1CCN(c2nc3ccc(F)cc3s2)CC1 | 78* | i | i | i | i
O=S(=O)(Nc1nccs1)c1ccc(F)cc1 | i | i | i | i | i
Cc1c(CCOC(=O)C23CC4CC(CC(C)(C4)C2)C3)sc[n+]1Cc1ccccc1 | i | i | i | i | i
O=C(CCc1nc(-c2ccccc2F)no1)Nc1cccnc1 | i | i | i | i | i
CCOC(=O)c1oc2ccccc2c1CN1CCN(C)CC1 | i | i | i | i | i
Cc1ccc(C(=O)C2=C(O)C(=O)N(Cc3cccnc3)C2c2ccc(Br)cc2)o1 (centres undefined) | i | i | i | i | i
COc1ccc(C(CNC(=O)c2oc3ccc(Cl)cc3c2C)N2CCCCC2)cc1 (centres undefined) | i | i | i | i | -5*
Cc1ccc2nc(C(=O)N3CCc4c([nH]c5ccccc45)C3c3ccccn3)cn2c1 (centres undefined) | 81* | i | i | i | i
S=c1[nH]nc(COc2ccc(Cl)cc2Cl)n1-c1ccccc1 | 54* | i | i | i | i
CCn1c(=N)n(CC(=O)c2ccc(Br)s2)c2ccccc21 | i | i | i | i | -6*
Cc1ccc2c(c1)N(C(=O)CCC(=O)NCc1cccc(Cl)c1)CC(C)O2 (centres undefined) | i | i | i | i | -7*
CCOc1cc(CNCC(C)C)cc(Cl)c1OCc1ccccc1 | i | i | i | i | i
Fc1ccc(-n2cc(CNCCc3ccncc3)c(-c3ccccc3Cl)n2)cc1 | i | i | i | i | -6*
CN(CCC(=O)Nc1ccc(Cl)cc1)Cc1ccccc1 | 126* | i | i | i | i
CC(C)CC(NC(N)=O)C(=O)NCCc1ccc(Cl)cc1Cl (centres undefined) | i | i | i | i | i
CCn1cc(C(=O)NCc2ccc(Cl)cc2)c(=O)c2cc(S(=O)(=O)N(C)C)ccc21 | i | i | i | i | i
O=[N+]([O-])c1ccc(S(=O)(=O)NCC(c2cccnc2)N2CCc3ccccc32)cc1 (centres undefined) | i | i | i | i | i
Cc1cccn2c(CN3CCCN(C=O)CC3)c(C(=O)N(C)CCc3ccccc3)nc12 | i | i | i | i | i
Cc1ccc(CN2C3=NCCN3c3ccccc32)cc1 | i | i | i | i | -6*
O=C(CN1C(=O)NC2(CCCC2)C1=O)Nc1cc(C(F)(F)F)ccc1N1CCCCC1 | i | i | i | i | i
COc1ccccc1NC(=O)c1ccc2[nH]c(C)c(C)c2c1 | i | i | i | i | i
CN(C)c1ccc(C2N3CC4(C)CN2CC(C)(C3)C4O)cc1 (centres undefined) | i | i | i | i | i
SMILES | TRPC4 act | TRPC6 act | TRPC4 PAM | TRPC6 inh | TRPC4 block
O=C(Nc1cccc(OCC(=O)N2CCOCC2)c1)c1ccc(C(F)(F)F)cc1 | i | i | i | i | i
COc1ccc(-n2cc(CNCc3cccnc3)c(-c3cccc(F)c3)n2)cc1 | 94* | i | i | i | i
CC(C)c1ccc(C2C3CSCC=C3C(C#N)=C(N)C2(C#N)C#N)cc1 (centres undefined) | i | i | 23* | i | i
NCCNc1ccc([N+](=O)[O-])c(NC2CC2)c1 | i | i | 16* | i | i
O=C(CSc1n[nH]c(=O)n1-c1ccc2c(c1)OCCO2)Nc1ccccc1 | i | i | i | i | i
COc1ccccc1N1CCN(C(=O)c2c(-c3c(F)cccc3Cl)noc2C)CC1 | i | i | i | i | i
Cc1ccc(-c2nn(-c3cccc(F)c3)cc2CN2CCN(c3ccccn3)CC2)o1 | i | i | i | i | i
Cc1ccc(OCC(=O)NNC(=S)NC(=O)c2cccs2)c(C)c1 | 66* | i | i | i | i
Cc1ccc(NS(=O)(=O)c2ccc(C(=O)N3CC(C)OC(C)C3)cc2)cc1 (centres undefined) | 53* | i | i | i | i
CCN(CC)S(=O)(=O)c1ccc(NC(=O)C(C)N(c2ccc(OC)cc2)S(C)(=O)=O)cc1 (centres undefined) | i | i | i | i | i
CCCC1=Nc2cc(C(=O)N3CCCC3)ccc2Sc2ccc(C)cc21 | 54* | i | i | i | i
COc1cc(OC)c(OC)cc1CN1CCN(Cc2ccc(SC)cc2)CC1 | 43* | i | i | i | i
CC(=O)Nc1ccc(S(=O)(=O)NCC(=O)OCC(=O)NCc2ccco2)cc1 | i | i | i | i | i
Cc1cc(C(=O)NCC(c2ccco2)N(C)C)ccc1[N+](=O)[O-] (centres undefined) | 71* | i | i | i | i
CCOc1ccccc1N(CC(=O)N1CCOCC1)S(=O)(=O)c1ccccc1 | 93* | i | i | i | -6*
C/C(=N\NC(=O)c1cccs1)C(C)(C)C | i | i | i | i | i
O=C(Nc1ccccc1)C1=C[C@H](c2ccc3c(c2)OCO3)C[C@H](OCc2ccc(CO)cc2)O1 | i | i | 10* | i | i
CCOC(=O)C1(C)/C(=N/Nc2ccc(Cl)cc2)C(=O)C(=O)N1c1ccccc1 (centres undefined) | i | i | i | i | i
